Measured values published in ChEMBL document CHEMBL1155216, “A direct synthesis of 5,6-dihydroindolo[2,1-a]isoquinolines that exhibit immunosuppressive activity” (Bioorg Med Chem Lett, 2009).
The source made the active and inactive calls. The rule behind the calls is not given here.

Experiments:
[1] = test system: Splenocyte; assay: Immunosuppressive activity in influenza virus A/PR/8/34-H1N1 infected mouse splenocytes assessed as reduction of IL-2 level at 0.5 mg/ml after 48 hrs by ELISA; format: functional, cell-based
Summary of the method: (§1)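 Spleen cells from mice taken 7 days after influenza infection; RBCs lysed with ammonium chloride, washed in HBSS, 5 × 10⁶ cells/ml in AIM-V. Restimulated with virus, compounds at 0.5 mg/ml final, triplicate, 37 °C, 5% CO₂. Supernatants collected at 48 h for IL-2 and IFN-γ and at 96 h for IL-10. Sandwich ELISA, TMB readout, four-parameter standard-curve fit.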

[2] = Cytotoxicity against mouse splenocytes assessed as cell viability after 72 hrs by MTS assay; format: cell-based; settings: splenocyte
Summary of the method: (§2)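 Spleen cells from non-infected mice, no stimulus added, cultured at 5 × 10⁶ cells/ml in AIM-V medium (1.25 × 10⁵ cells/well) with each compound for the stated time at 37 °C, 5% CO₂, humidified. MTS plus phenazine ethosulfate then added and incubated 3 h more. Absorbance read at 490 nm. Viability compared against vehicle control.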

[3] = test system: Splenocyte; assay: Immunosuppressive activity in influenza virus A/PR/8/34-H1N1 infected mouse splenocytes assessed as reduction of IFN-gamma level at 0.5 mg/ml after 48 hrs by ELISA; format: functional, cell-based; summary of the method: as §1
[4] = Cytotoxicity against mouse splenocytes assessed as cell viability after 24 hrs by MTS assay; format: cell-based; settings: splenocyte; summary of the method: as §2
[5] = Cytotoxicity against mouse splenocytes assessed as cell viability after 48 hrs by MTS assay; format: cell-based; settings: splenocyte; summary of the method: as §2
[6] = test system: Splenocyte; assay: Immunosuppressive activity in influenza virus A/PR/8/34-H1N1 infected mouse splenocytes assessed as reduction of IL-10 level at 0.5 mg/ml after 96 hrs by ELISA; format: functional, cell-based; summary of the method: as §1

COc1cccc2cc3n(c12)CCc1ccccc1-3
Activity [1]: Active | Activity [2]: Toxic | Activity [3]: Active | Activity [4]: Toxic | Activity [5]: Toxic | Activity [6]: Active

COc1cc2c(cc1OC)-c1cc3cc(OC)c(OC)cc3n1CC2
Activity [1]: Active | Activity [2]: Toxic | Activity [3]: Active | Activity [4]: Toxic | Activity [5]: Toxic | Activity [6]: Active

c1ccc2c(c1)CCn1c-2cc2ccccc21
Activity [1]: Active | Activity [3]: Active | Activity [6]: Active

FC(F)(F)c1ccc2cc3n(c2c1)CCc1ccccc1-3
Activity [1]: Active | Activity [2]: Non-toxic | Activity [3]: Active | Activity [4]: Toxic | Activity [5]: Non-toxic | Activity [6]: Active

COc1cc2c(cc1OC)-c1cc3ccc(C(F)(F)F)cc3n1CC2
Activity [1]: Active | Activity [2]: Non-toxic | Activity [3]: Active | Activity [4]: Toxic | Activity [5]: Non-toxic | Activity [6]: Active

COc1cc2c(cc1OC)-c1cc3ccccc3n1CC2
Activity [1]: Active | Activity [2]: Toxic | Activity [3]: Active | Activity [4]: Toxic | Activity [5]: Toxic | Activity [6]: Active

COc1cc2c(cc1OC)-c1cc3cccc(OC)c3n1CC2
Activity [1]: Active | Activity [3]: Active | Activity [6]: Active

COc1cc2c(cc1OC)-c1cc3cc(C(F)(F)F)ccc3n1CC2
Activity [1]: Active | Activity [2]: Toxic | Activity [3]: Active | Activity [4]: Toxic | Activity [5]: Toxic | Activity [6]: Active

COc1cc2cc3n(c2cc1OC)CCc1ccccc1-3
Activity [1]: Active | Activity [2]: Toxic | Activity [3]: Active | Activity [4]: Toxic | Activity [5]: Toxic | Activity [6]: Active

FC(F)(F)c1ccc2c(c1)cc1n2CCc2ccccc2-1
Activity [1]: Active | Activity [2]: Non-toxic | Activity [3]: Active | Activity [4]: Non-toxic | Activity [5]: Non-toxic | Activity [6]: Active
